In ChEMBL document CHEMBL2406916, “7-Hydroxy-(E)-3-phenylmethylene-chroman-4-one analogues as efflux pump inhibitors against Mycobacterium smegmatis mc² 155” (2013):
Values after ≈ are worked out from the molar mass of the structure shown. Active and inactive are the calls of the source. The calls are words filed in the database; no cut-off is given here.

Key:
[1] = test system: Mycolicibacterium smegmatis MC2 155; assay: Inhibition of multidrug resistance efflux pump in Mycobacterium smegmatis MC2 155 ATCC 700084 assessed as reduction in EtBr MIC at 125 mg/L by MTT assay relative to control
[2] = test system: Mycolicibacterium smegmatis; assay: Antimicrobial activity against Mycobacterium smegmatis MC2 155 ATCC 700084 at 125 mg/L after 72 hrs by MTT assay in presence of EtBr; type: functional
[3] = test system: Mycolicibacterium smegmatis MC2 155; assay: Inhibition of multidrug resistance efflux pump in Mycobacterium smegmatis MC2 155 ATCC 700084 assessed as EtBr accumulation at half concentration of MIC measured every 3 mins interval for 45 mins by fluorometric method
In short: (§1)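 Cells are grown in 7H9/OADC at 37 °C to OD600 0.8, then pelleted and exposed to EtBr with test compound. Verapamil, reserpine, CCCP and DMSO serve as controls. EtBr fluorescence (excitation 530 nm, emission 600 nm) is read every 3 min for 45 min in a microplate spectrofluorimeter. Test concentrations are fractions (1/2, 1/4, 1/8) of each compound's MIC.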

[4] = test system: Mycolicibacterium smegmatis; assay: Antimicrobial activity against Mycobacterium smegmatis MC2 155 ATCC 700084 after 72 hrs by MTT assay; type: functional; conditions: MC2 155 ATCC 700084, 72 h
[5] = test system: Mycolicibacterium smegmatis; assay: Antimicrobial activity against Mycobacterium smegmatis MC2 155 ATCC 700084 at 62.5 mg/L after 72 hrs by MTT assay in presence of EtBr; type: functional
[6] = test system: Mycolicibacterium smegmatis; assay: Antimicrobial activity against Mycobacterium smegmatis MC2 155 ATCC 700084 at 31.2 mg/L after 72 hrs by MTT assay in presence of EtBr; type: functional
[7] = test system: Mycolicibacterium smegmatis MC2 155; assay: Inhibition of multidrug resistance efflux pump in Mycobacterium smegmatis MC2 155 ATCC 700084 assessed as reduction in EtBr MIC at 62.5 mg/L by MTT assay relative to control
[8] = test system: Mycolicibacterium smegmatis MC2 155; assay: Inhibition of multidrug resistance efflux pump in Mycobacterium smegmatis MC2 155 ATCC 700084 assessed as reduction in EtBr MIC at 31.2 mg/L by MTT assay relative to control
[9] = test system: Mycolicibacterium smegmatis MC2 155; assay: Inhibition of multidrug resistance efflux pump in Mycobacterium smegmatis MC2 155 ATCC 700084 assessed as reduction in EtBr MIC at 250 mg/L by MTT assay relative to control
[10] = test system: Mycolicibacterium smegmatis MC2 155; assay: Inhibition of multidrug resistance efflux pump in Mycobacterium smegmatis MC2 155 ATCC 700084 assessed as EtBr accumulation at 31.5 mg/L measured every 3 mins interval for 45 mins by spectrofluorometric method; in short: as §1
[11] = test system: Mycolicibacterium smegmatis MC2 155; assay: Inhibition of multidrug resistance efflux pump in Mycobacterium smegmatis MC2 155 ATCC 700084 assessed as EtBr accumulation at 31.5 mg/L measured every 3 mins interval for 45 mins by fluorometric method; in short: as §1
[12] = test system: Mycolicibacterium smegmatis; assay: Antimicrobial activity against Mycobacterium smegmatis MC2 155 ATCC 700084 at 40 mg/L after 72 hrs by MTT assay in presence of EtBr; type: functional
[13] = test system: Mycolicibacterium smegmatis MC2 155; assay: Inhibition of multidrug resistance efflux pump in Mycobacterium smegmatis MC2 155 ATCC 700084 assessed as EtBr accumulation at 128 mg/L measured every 3 mins interval for 45 mins by fluorometric method; in short: as §1
[14] = test system: Mycolicibacterium smegmatis MC2 155; assay: Inhibition of multidrug resistance efflux pump in Mycobacterium smegmatis MC2 155 ATCC 700084 assessed as reduction in EtBr MIC at 16 mg/L by MTT assay relative to control
[15] = test system: Mycolicibacterium smegmatis MC2 155; assay: Inhibition of multidrug resistance efflux pump in Mycobacterium smegmatis MC2 155 ATCC 700084 assessed as EtBr accumulation at 12.5 mg/L measured every 3 mins interval for 45 mins by fluorometric method; in short: as §1
[16] = test system: Mycolicibacterium smegmatis; assay: Antimicrobial activity against Mycobacterium smegmatis MC2 155 ATCC 700084 at 16 mg/L after 72 hrs by MTT assay in presence of EtBr; type: functional
[17] = test system: Mycolicibacterium smegmatis; assay: Antimicrobial activity against Mycobacterium smegmatis MC2 155 ATCC 700084 at 80 mg/L after 72 hrs by MTT assay in presence of EtBr; type: functional

Structure (SMILES)	fold change (FC) [1]	fractional inhibitory concentration index (FICI) [2]	Activity [3]	MIC [4] [µg/mL]	fractional inhibitory concentration index (FICI) [5]	fold change (FC) [7]	also measured
O=C1/C(=C/c2cccc(F)c2)COc2cc(O)ccc21	4	0.75	Active	250 (≈ 925 µM)	–	–	–
COc1ccc(/C=C2\COc3cc(O)ccc3C2=O)cc1 [BONDUCELLIN]	–	–	Active	125 (≈ 443 µM)	0.62	8	fractional inhibitory concentration index (FICI) [6]: 0.5; fold change (FC) [8]: 4
COc1ccc(/C=C2\COc3c(ccc(O)c3OC)C2=O)cc1 [E-8-METHOXYBONDUCELLIN]	–	–	–	125 (≈ 400 µM)	1	2	–
O=C1/C(=C/c2ccc(F)cc2)COc2cc(O)ccc21	4	0.75	Active	250 (≈ 925 µM)	–	–	–
COc1ccc(/C=C2\COc3cc(O)cc(O)c3C2=O)cc1	–	–	–	–	–	2	fold change (FC) [9]: 4
COc1cccc(/C=C2\COc3cc(O)ccc3C2=O)c1	2	0.75	–	500 (≈ 1770 µM)	–	–	–
COc1ccc(/C=C2\COc3c(ccc(O)c3O)C2=O)cc1 [INTRICATINOL]	–	–	–	125 (≈ 419 µM)	1	2	–
O=C1/C(=C/c2ccccc2F)COc2cc(O)ccc21	–	–	Active	125 (≈ 463 µM)	0.75	4	Activity [10]: Active; Activity [11]: Active
O=C1/C(=C/c2ccccc2Cl)COc2cc(O)ccc21	–	–	–	125 (≈ 436 µM)	1	2	–
O=C1/C(=C/c2ccc(O)cc2)COc2cc(O)ccc21	16	0.56	Active	250 (≈ 932 µM)	0.37	8	–
C=CCOc1cccc(/C=C2\COc3cc(O)ccc3C2=O)c1	8	0.62	Active	250 (≈ 811 µM)	0.5	4	Activity [10]: Active; Activity [11]: Active
O=C1/C(=C/c2ccccc2Br)COc2cc(O)ccc21	–	–	–	125 (≈ 377 µM)	1	2	–
O=C1/C(=C/c2cccc(Br)c2)COc2cc(O)ccc21	2	0.75	–	500 (≈ 1510 µM)	–	–	–
COC(=O)[C@H]1[C@H]2C[C@@H]3c4[nH]c5cc(OC)ccc5c4CCN3C[C@H]2C[C@@H](OC(=O)c2cc(OC)c(OC)c(OC)c2)[C@@H]1OC [RESERPINE]	–	–	–	256 (≈ 421 µM)	–	–	fractional inhibitory concentration index (FICI) [12]: 0.4; Activity [13]: Active
COc1ccccc1/C=C1\COc2cc(O)ccc2C1=O	4	0.75	Active	250 (≈ 886 µM)	–	–	–
O=C1/C(=C/c2ccc(C(F)(F)F)cc2)COc2cc(O)ccc21	4	0.75	–	250 (≈ 781 µM)	–	–	–
O=C1/C(=C/c2cccc(O)c2)COc2cc(O)ccc21	4	0.5	Active	500 (≈ 1860 µM)	–	–	–
O=C1/C(=C/c2ccc(Cl)cc2)COc2cc(O)ccc21	4	0.75	Active	250 (≈ 872 µM)	–	–	–
N#CC(C#N)=NNc1cccc(Cl)c1 [CARBONYL CYANIDE M-CHLOROPHENYLHYDRAZONE]	–	–	–	25 (≈ 122 µM)	–	–	fold change (FC) [14]: 2; Activity [15]: Active; fractional inhibitory concentration index (FICI) [16]: 1.14
CC[n+]1c(-c2ccccc2)c2cc(N)ccc2c2ccc(N)cc21.[Br-] [HOMIDIUM BROMIDE]	–	–	–	16	–	–	–
O=C1/C(=C/c2cccc(Cl)c2)COc2cc(O)ccc21	2	1	–	250 (≈ 872 µM)	–	–	–
O=C1/C(=C/c2ccccc2)COc2cc(O)ccc21	8	0.37	Active	500 (≈ 1980 µM)	0.37	4	–
C=CCOc1ccccc1/C=C1\COc2cc(O)ccc2C1=O	2	0.75	–	500 (≈ 1620 µM)	–	–	–
COc1ccc(CCN(C)CCCC(C#N)(c2ccc(OC)c(OC)c2)C(C)C)cc1OC (stereo not drawn)	–	–	–	300 (≈ 660 µM)	–	–	fractional inhibitory concentration index (FICI) [17]: 0.552; fractional inhibitory concentration index (FICI) [12]: 0.63
O=C1/C(=C/c2ccc(Br)cc2)COc2cc(O)ccc21	2	0.75	–	500 (≈ 1510 µM)	–	–	–
C=CCOc1ccc(/C=C2\COc3cc(O)ccc3C2=O)cc1	2	0.75	–	250 (≈ 811 µM)	–	–	–
